Source: ChEMBL document CHEMBL1149450, “Synthesis and cytotoxic evaluation of new derivatives of the marine alkaloid variolin B” (2006)

What was measured:
Format in all cases: functional
LoVo [1] = assay: Inhibition of growth against LoVo-Dox cells after 72 hrs exposure; conditions: Homo sapiens
Summary of the method: (§1)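 Human tumour cells seeded at 5 × 10^3 per well in RPMI and allowed to attach for 18 h in drug-free medium. Compounds added in DMSO:H2O (3:7) for 72 h of continuous exposure. Cells fixed with cold TCA (60 min, 4 °C), stained with 0.4% SRB in 1% acetic acid (10 min, RT), and bound dye solubilised in Tris. OD read at 490 nm. GI50 calculated from 100 × [(T − T0)/(C − T0)] = 50, using control, test and time-zero ODs.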

PANC-1 = assay: Inhibition of growth against PANC1 cells after 72 hrs exposure; conditions: Homo sapiens, PANC-1, 72 h; summary of the method: as §1
LoVo [2] = assay: Inhibition of growth against LoVo cells after 72 hrs exposure; conditions: Homo sapiens; summary of the method: as §1
IGROV-1 [3] = assay: Inhibition of growth against IGROV cells after 72 hrs exposure; conditions: Homo sapiens, IGROV-1, 72 h; summary of the method: as §1
K562 = assay: Inhibition of growth against K562 cells after 72 hrs exposure; conditions: Homo sapiens, K562, 72 h; summary of the method: as §1
SK-MEL-28 = assay: Inhibition of growth against MEL28 cells after 72 hrs exposure; conditions: Homo sapiens, SK-MEL-28, 72 h; summary of the method: as §1
HT-29 = assay: Inhibition of growth against HT29 cells after 72 hrs exposure; conditions: Homo sapiens, HT-29, 72 h; summary of the method: as §1
A549 = assay: Inhibition of growth against A549 cells after 72 hrs exposure; conditions: Homo sapiens, A549, 72 h; summary of the method: as §1
DU-145 = assay: Inhibition of growth against DU145 cells after 72 hrs exposure; conditions: Homo sapiens, DU-145, 72 h; summary of the method: as §1
HeLa [4] = assay: Inhibition of growth against HeLa-Apl cells after 72 hrs exposure; conditions: Homo sapiens; summary of the method: as §1
LNCaP = assay: Inhibition of growth against LnCAP cells after 72 hrs exposure; conditions: Homo sapiens; summary of the method: as §1
HeLa [5] = assay: Inhibition of growth against HeLa cells after 72 hrs exposure; conditions: Homo sapiens; summary of the method: as §1
SK-BR-3 = assay: Inhibition of growth against SKBR3 cells after 72 hrs exposure; conditions: Homo sapiens, SK-BR-3, 72 h; summary of the method: as §1
IGROV-1 [6] = assay: Inhibition of growth against IGROV-ET cells after 72 hrs exposure; conditions: Homo sapiens, IGROV-1, 72 h; summary of the method: as §1
SK-OV-3 = assay: Inhibition of growth against SKOV3 cells after 72 hrs exposure; conditions: Homo sapiens, SK-OV-3, 72 h; summary of the method: as §1
HMEC = assay: Inhibition of growth against HMEC1 cells after 72 hrs exposure; conditions: Homo sapiens; summary of the method: as §1

Structure (SMILES)	GI50 (LoVo [1]) [µM]	GI50 (PANC-1) [µM]	GI50 (LoVo [2]) [µM]	GI50 (IGROV-1 [3]) [µM]	GI50 (K562) [µM]	GI50 (SK-MEL-28) [µM]	GI50 (HT-29) [µM]	GI50 (A549) [µM]	GI50 (DU-145) [µM]	GI50 (HeLa [4]) [µM]	GI50 (LNCaP) [µM]	GI50 (HeLa [5]) [µM]	GI50 (SK-BR-3) [µM]	GI50 (IGROV-1 [6]) [µM]	GI50 (SK-OV-3) [µM]	GI50 (HMEC) [µM]
CN(C)Cc1cnc2c(c1O)c(-c1ccnc(N)n1)c1cc(-c3ccnc(N)n3)nc(NCc3ccccc3)n12	3.05	17.7	13.6	4.03	4.78	4.12	18.7	18.7	4.74	3.88	9.13	4.52	2.79	3.56		
COc1ccnc2c1c(-c1ccnc(N)n1)c1cc(-c3ccnc(N)n3)nc(NCc3ccccc3)n12	21	19.9	21	21	21	21	21	21	21	3.68	18.6	3.03	8.24	21		
COc1ccnc2c1cc1cc(-c3ccnc(N)n3)nc(NCc3ccccc3)n12	11	25.2	14.4	15.1	25.2	25.2	25.2	25.2	25.2		16		25.2	25.2	25.2	15
Nc1nccc(-c2cc3cc4c(O)ccnc4n3c(NCc3ccccc3)n2)n1	6.76	26.1	8.74	4.46	26.1	24.4	25.1	14.1	26.1		12.9		13.1	12.9	19	6.31
COc1ccnc2c1c(-c1ccnc(N)n1)c1cc(C(=O)NCCN(C)C)nc(NCc3ccccc3)n12	3.46	3.97	3.62	2.8	3.36	4.42	3.44	3.38	2.38		2.37		2.13	2.05	0.72	0.46
Nc1nccc(-c2cc3c(-c4ccnc(N)n4)c4c(O)ccnc4n3c(N)n2)n1	26.9	26.9	26.9	26.9	26.9	26.9	26.9	26.9	26.9	26.9	26.9	26.9	14.8	26.9		
Nc1nccc(-c2cc3c(-c4ccnc(N)n4)c4c(O)ccnc4n3c(NCc3ccccc3)n2)n1	21.7	21.7	21.7	21.7	21.7	21.7	21.7	21.7	21.7		21.7		21.7	9.9	21.7	21.7
Nc1nccc(-c2cc3cc4c(O)ccnc4n3c(N)n2)n1 [7-ISOVARIOLIN B]	34.1	21.8	34.1	27.9	9.24	3.41	34.1	34.1	34.1	8.86	5.28	6.14	31.9	31.9		
Nc1nccc(-c2c3c(O)ccnc3n3c(N)nccc23)n1 [VARIOLIN B]	1.02	1.68	0.8	1.14	1.55	1.2	2.85	0.98	0.89		0.05		0.85	1.28	1.21	0.27
